Data on 3 molecules can be found in ChEMBL document CHEMBL1139303, “One-pot synthesis of 5-phenylimino, 5-thieno or 5-oxo-1,2,3-dithiazoles and evaluation of their antimicrobial and antitumor activity” (2009).

Values after ≈ are worked out from the molar mass of the structure shown. Active and inactive are the calls of the source. No cut-off for these calls is given here.

Experiment [1] has as its system Enterococcus faecalis. Kind of experiment: Antibacterial activity against Enterococcus faecalis CIP 103214 at 50 ug after 24 hrs by agar diffusion method. Type of experiment: functional. The method, boiled down:
(§1)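 Bacteria pre-grown 24 h on nutritive agar (tryptone soy agar for E. faecalis, L. inocua) at 37 °C (30 °C for E. faecalis, L. inocua, B. cereus). Agar well diffusion with 50 µg compound in 80% DMSO; 80% DMSO alone as control. Inhibition zone diameter averaged from triplicate, scored 6-9, 9-12, >12 mm.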
Background: A growth-free zone around the sample is the usual read-out of agar diffusion tests.

For experiment [2], the system named is Candida tropicalis. Kind of experiment: Antifungal activity against Candida tropicalis DSM 1346 after 24 hrs by broth macrodilution method. Type of experiment: functional. Particulars: DSM 1346, 24 h. The procedure, abridged: (§2)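 Yeasts pre-grown on yeast extract peptone dextrose medium, 30 °C, 24 h. MIC and MFC by macro-dilution broth method; compounds in DMSO, max 2.13% solvent in cultures. Amphotericin B and fluconazole as references. MFC/MIC ratio computed; ≥4 taken as fungistatic. Triplicate.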

In experiment [3] the test system is Bacillus cereus. Nature of the experiment: Antibacterial activity against Bacillus cereus at 50 ug after 24 hrs by agar diffusion method. It is filed as functional. Particulars: for zone of inhibition at 50 µg/disc: read-out: IZ. The procedure, abridged: as §1
Experiment [4] has as its system Staphylococcus aureus. Nature of the experiment: Antibacterial activity against Staphylococcus aureus ATCC 25923 at 50 ug after 24 hrs by agar diffusion method. Type of experiment: functional. The procedure, abridged:
as §1

The next experiment concerns Pichia kudriavzevii. Kind of experiment: Antifungal activity against Issatchenkia orientalis DSM6128 at 50 ug after 24 hrs by agar diffusion method. Type of experiment: functional, organism-based. The procedure, abridged:
(§3)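 Yeasts grown on yeast extract peptone dextrose medium at 30 °C for 24 h, then agar well diffusion with 50 µg compound in 80% DMSO; 80% DMSO alone as control. Averaged inhibition zone diameter from triplicate, scored 6-9, 9-12 or >12 mm.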

Experiment [5] has as its system Nakaseomyces glabratus. Kind of experiment: Antifungal activity against Candida glabrata DSM6425 at 50 ug after 24 hrs by agar diffusion method. It is filed as functional. The conditions noted are these: for zone of inhibition at 50 µg/disc: DSM6425, 24 h, read-out: IZ. The method, boiled down: as §3
Experiment [6] relates to Nakaseomyces glabratus. Kind of experiment: Ratio of MFC to MIC against Candida glabrata DSM6425. Type of experiment: functional. The procedure, abridged: as §2
Experiment [7] concerns Candida albicans. Nature of the experiment: Antifungal activity against Candida albicans ATCC 10231 after 24 hrs by broth macrodilution method. Type of experiment: functional. Particulars: ATCC 10231, 24 h. The procedure, abridged: as §2
For experiment [8], the system named is Candida albicans. Kind of experiment: Antifungal activity against Candida albicans ATCC 10231 at 50 ug after 24 hrs by agar diffusion method. Type of experiment: functional. The conditions noted are these: for zone of inhibition at 50 µg/disc: ATCC 10231, 24 h, read-out: IZ. The procedure, abridged: as §3
The test system of experiment [9] is Nakaseomyces glabratus. Kind of experiment: Antifungal activity against Candida glabrata DSM6425 after 24 hrs by broth macrodilution method. It is filed as functional. The conditions noted are these: DSM6425, 24 h. The method, boiled down:
as §2

For experiment [10], the system named is Candida tropicalis. Kind of experiment: Antifungal activity against Candida tropicalis DSM 1346 at 50 ug after 24 hrs by agar diffusion method. Type of experiment: functional. Particulars: for zone of inhibition at 50 µg/disc: DSM 1346, 24 h, read-out: IZ. The method, boiled down:
as §3

Experiment [11] has as its system Escherichia coli. Nature of the experiment: Antibacterial activity against Escherichia coli ATCC 25922 at 50 ug after 24 hrs by agar diffusion method. It is filed as functional. Particulars: for zone of inhibition at 50 µg/disc: ATCC 25922, 24 h, read-out: IZ. The procedure, abridged:
as §1

Experiment [12] concerns MDA-MB-231. Kind of experiment: Antiproliferative activity against human MDA-MB-231 cells after 72 hrs by MTT assay. It is filed as functional. Particulars: MDA-MB-231, 72 h. The method, boiled down: (§4)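 5000 cells per well added to pre-equilibrated medium at 37 °C; compounds from 10^-3 M DMSO stocks, final 10^-5 M. After 72 h, MTT (5 g/L) for 4 h, formazan dissolved in DMSO, OD 550 nm. % growth inhibition vs 1% DMSO medium (0%) and 10% SDS lysis (100%); mean ± SEM, 24 measures, three independent experiments.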

The subject of experiment [13] is Bacillus cereus. Nature of the experiment: Antibacterial activity against Bacillus cereus after 24 hrs by broth macrodilution method. Type of experiment: functional. The method, boiled down:
(§5)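 Bacteria pre-grown 24 h on nutritive agar (tryptone soy agar for E. faecalis, L. inocua) at 37 °C (30 °C for E. faecalis, L. inocua, B. cereus). MIC and MBC determined by macro-dilution broth method; MBC = lowest concentration killing 99.99% of inoculum. Compounds in DMSO, max 2.13% solvent in cultures. Triplicate.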

Experiment [14] deals with Listeria innocua. Nature of the experiment: Antibacterial activity against Listeria innocua at 50 ug after 24 hrs by agar diffusion method. Type of experiment: functional. The method, boiled down: as §1
The subject of experiment [15] is MDA-MB-231. Nature of the experiment: Antiproliferative activity against human MDA-MB-231 cells at 10 uM after 72 hrs by MTT assay. The conditions noted are these: MDA-MB-231, 72 h. It is filed as functional. The procedure, abridged:
as §4
A general note: Tetrazolium dyes change colour on reduction, which living cells bring about.

The next experiment deals with MCF7. Kind of experiment: Antiproliferative activity against human MCF7 cells after 72 hrs by MTT assay. Type of experiment: functional. The conditions noted are these: MCF7, 72 h. The method, boiled down: as §4
The test system of the next experiment is Pseudomonas aeruginosa. Nature of the experiment: Antibacterial activity against Pseudomonas aeruginosa ATCC 27853 at 50 ug after 24 hrs by agar diffusion method. It is filed as functional, organism-based. The method, boiled down: as §1
Experiment [16] deals with Staphylococcus aureus. Kind of experiment: Antibacterial activity against Staphylococcus aureus ATCC 25923 after 24 hrs by broth macrodilution method. Type of experiment: functional. The conditions noted are these: ATCC 25923, 24 h. The procedure, abridged: as §5
For the next experiment, the system named is Klebsiella pneumoniae. Nature of the experiment: Antibacterial activity against Klebsiella pneumoniae CIP 53153 at 50 ug after 24 hrs by agar diffusion method. Type of experiment: functional, organism-based. The method, boiled down: as §1
Experiment [17] concerns Escherichia coli. Nature of the experiment: Antibacterial activity against Escherichia coli ATCC 25922 after 24 hrs by broth macrodilution method. Type of experiment: functional. The conditions noted are these: ATCC 25922, 24 h. The method, boiled down:
as §5

Experiment [18] concerns Enterococcus faecalis. Kind of experiment: Antibacterial activity against Enterococcus faecalis CIP 103214 after 24 hrs by broth macrodilution method. Particulars: CIP 103214, 24 h. It is filed as functional. The procedure, abridged: as §5
Experiment [19] relates to Listeria innocua. Nature of the experiment: Antibacterial activity against Listeria innocua after 24 hrs by broth macrodilution method. It is filed as functional. The procedure, abridged: as §5

In general, MFC refers to the lowest tested concentration that kills the fungus rather than only halting it. What is called MIC is the least concentration at which growth counts as inhibited. Lower therefore signals a more susceptible organism. One may read the GI50 as the concentration that inhibits growth by half. The low end stands for greater sensitivity of the cells, the high end for lower sensitivity of the cells. In general, MBC refers to the lowest tested concentration that kills the bacteria rather than only halting them. A low value points to more potent killing. In general, inhibition refers to how much of the control response was suppressed. Regarding `CCOC(=O)c1nss/c1=N\c1ccccc1`, the result in the experiment on Enterococcus faecalis [1], in the experiment with Pichia kudriavzevii, in the experiment on Escherichia coli [11], with Listeria innocua [14], with Pseudomonas aeruginosa and with Klebsiella pneumoniae was inactive. The minimal fungicidal concentration (MFC) against Candida tropicalis [2] was more than 48 µg/mL; against Candida albicans [7], more than 48 µg/mL; in the experiment on Nakaseomyces glabratus [9] it was 48 µg/mL (≈ 180 µM). Moreover, the minimal inhibitory concentration (MIC) in the experiment with Candida tropicalis [2] was determined as 32 µg/mL (≈ 120 µM); against Candida albicans [7], 48 µg/mL (≈ 180 µM); against Nakaseomyces glabratus [9], 32 µg/mL (≈ 120 µM); in the experiment with Bacillus cereus [13], 48 µg/mL (≈ 180 µM); with Staphylococcus aureus [16], 48 µg/mL (≈ 180 µM). For the same molecule, the zone of inhibition at 50 µg/disc in the experiment on Bacillus cereus [3] was 6 mm; in the experiment on Staphylococcus aureus [4] (Staphylococcus aureus, ATCC 25923, 24 h, read-out: IZ) it was 6 mm; in the experiment with Nakaseomyces glabratus [5], 9 mm; with Candida albicans [8], more than 12 mm; in the experiment with Candida tropicalis [10], 9 mm. Also, the Ratio in the experiment on Nakaseomyces glabratus [6] is listed as 1.5. Besides, the 50% growth inhibitory concentration (GI50) in the experiment with MDA-MB-231 [12] and with MCF7 was more than 10 µM in each case. For the same molecule, the MBC in the experiment with Bacillus cereus [13] and in the experiment with Staphylococcus aureus [16] was more than 48 µg/mL in each case. Further, the inhibition at 10 µM with MDA-MB-231 [15] came to 0%.
Regarding `O=c1ssnc1-c1ccccc1`, the outcome in the experiment with Enterococcus faecalis [1], in the experiment with Bacillus cereus [3], with Staphylococcus aureus [4], with Pichia kudriavzevii, with Nakaseomyces glabratus [5] and in the experiment on Candida albicans [8] was inactive. Besides, the outcome in the experiment on Candida tropicalis [10], in the experiment on Listeria innocua [14], in the experiment with Pseudomonas aeruginosa and in the experiment with Klebsiella pneumoniae was inactive. Also, the zone of inhibition at 50 µg/disc with Escherichia coli [11] was 6 mm. Besides, the GI50 in the experiment with MDA-MB-231 [12] and with MCF7 was more than 10 µM throughout. In the experiment on MDA-MB-231 [15], this molecule had an inhibition at 10 µM of 0%. The MBC with Escherichia coli [17] was more than 48 µg/mL. This molecule came in with an MIC against Escherichia coli [17] of more than 48 µg/mL.
Take `CCOC(=O)c1nssc1=S`: the zone of inhibition at 50 µg/disc is 9 mm with Enterococcus faecalis [1] (CIP 103214, 24 h, read-out: IZ); 9 mm in the experiment on Bacillus cereus [3]; 6 mm in the experiment with Nakaseomyces glabratus [5]; more than 12 mm with Candida albicans [8]; 6 mm in the experiment on Candida tropicalis [10]; 9 mm with Escherichia coli [11]. The zone of inhibition at 50 µg/disc with Listeria innocua [14] (read-out: IZ) worked out at 6 mm. Also, the figures for the MFC in the experiment with Candida tropicalis [2], in the experiment on Candida albicans [7] and in the experiment with Nakaseomyces glabratus [9] were more than 48 µg/mL, more than 48 µg/mL and 48 µg/mL (≈ 232 µM), respectively. The minimal inhibitory concentration (MIC) is 48 µg/mL (≈ 232 µM) in the experiment with Candida tropicalis [2]; more than 48 µg/mL with Enterococcus faecalis [18]; 48 µg/mL (≈ 232 µM) against Candida albicans [7]; 32 µg/mL (≈ 154 µM) in the experiment on Nakaseomyces glabratus [9]; more than 48 µg/mL against Bacillus cereus [13]; 32 µg/mL (≈ 154 µM) in the experiment with Listeria innocua [19]. Further, the MIC in the experiment on Staphylococcus aureus [16] was 48 µg/mL (≈ 232 µM); against Escherichia coli [17], more than 48 µg/mL. In addition, the minimum bactericidal concentration (MBC) against Enterococcus faecalis [18], in the experiment with Bacillus cereus [13], against Listeria innocua [19], with Staphylococcus aureus [16] and against Escherichia coli [17] was more than 48 µg/mL in each case. In the experiment with Staphylococcus aureus [4], this molecule registered an Activity of 12 mm. For the same molecule, the result in the experiment with Pichia kudriavzevii, in the experiment on Pseudomonas aeruginosa and with Klebsiella pneumoniae was inactive. Moreover, the Ratio in the experiment on Nakaseomyces glabratus [6] is given as 1.5. Further, the GI50 in the experiment on MDA-MB-231 [12] and in the experiment with MCF7 was more than 10 µM in each case. The same molecule registered an inhibition at 10 µM in the experiment on MDA-MB-231 [15] of 0%.
